Test results from ChEMBL document CHEMBL4190270, “Novel 4-arylaminoquinazoline derivatives with (E)-propen-1-yl moiety as potent EGFR inhibitors with enhanced antiproliferative activities against tumor cells” (Eur J Med Chem, 2017).
pIC50: −log10 of the molar value. Values belong to the compound of their own block, whether it stands above or below them. Activity calls are given as the source filed them. The calls are words filed in the database; no cut-off is given here.

What was measured:
SW480 = test: Antiproliferative activity against human SW480 cells harboring wild type EGFR after 72 hrs by MTT assay; type: functional, cell-based; details: SW480, 72 h
NCI-H1975 = test: Antiproliferative activity against human NCI-H1975 cells harboring EGFR L858R/T790M mutant after 72 hrs by MTT assay; type: functional, cell-based; details: NCI-H1975, 72 h
A-431 = test: Antiproliferative activity against human A431 cells harboring wild type EGFR after 72 hrs by MTT assay; type: functional, cell-based; details: A-431, 72 h
Summary of the method: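 Cells grown in DMEM or 1640 with 10% FBS, penicillin/streptomycin and 2 mM L-glutamine, plated in 96 wells for 24 h at 37 °C under 5% CO2. Exposed to compound as an 8-point series, or to 0.5% DMSO, for 72 h. Then MTT (5 mg/ml) for 4 h, formazan dissolved in DMSO, absorbance read at 570 nm (630 nm reference). IC50 by nonlinear regression; mean ± SD of at least three independent experiments.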

A549 [1] = test: Antiproliferative activity against human A549 cells harboring wild type EGFR/K-Ras mutant after 72 hrs by MTT assay; type: functional, cell-based; details: A549, 72 h
[2] = tested on: Epidermal growth factor receptor (Homo sapiens), P00533 [L858R,T790M]; test: Inhibition of EGF-induced EGFR L858R/T790M double mutant phosphorylation at Y992-residue in human NCI-H1975 cells preincubated for 2 hrs followed by EGF stimulation for 10 mins by Western blot analysis; type: cell-based
Epidermal growth factor receptor (Homo sapiens), P00533 [L858R,T790M], sequence (P00533 whole entry T790M/L858R, looked up): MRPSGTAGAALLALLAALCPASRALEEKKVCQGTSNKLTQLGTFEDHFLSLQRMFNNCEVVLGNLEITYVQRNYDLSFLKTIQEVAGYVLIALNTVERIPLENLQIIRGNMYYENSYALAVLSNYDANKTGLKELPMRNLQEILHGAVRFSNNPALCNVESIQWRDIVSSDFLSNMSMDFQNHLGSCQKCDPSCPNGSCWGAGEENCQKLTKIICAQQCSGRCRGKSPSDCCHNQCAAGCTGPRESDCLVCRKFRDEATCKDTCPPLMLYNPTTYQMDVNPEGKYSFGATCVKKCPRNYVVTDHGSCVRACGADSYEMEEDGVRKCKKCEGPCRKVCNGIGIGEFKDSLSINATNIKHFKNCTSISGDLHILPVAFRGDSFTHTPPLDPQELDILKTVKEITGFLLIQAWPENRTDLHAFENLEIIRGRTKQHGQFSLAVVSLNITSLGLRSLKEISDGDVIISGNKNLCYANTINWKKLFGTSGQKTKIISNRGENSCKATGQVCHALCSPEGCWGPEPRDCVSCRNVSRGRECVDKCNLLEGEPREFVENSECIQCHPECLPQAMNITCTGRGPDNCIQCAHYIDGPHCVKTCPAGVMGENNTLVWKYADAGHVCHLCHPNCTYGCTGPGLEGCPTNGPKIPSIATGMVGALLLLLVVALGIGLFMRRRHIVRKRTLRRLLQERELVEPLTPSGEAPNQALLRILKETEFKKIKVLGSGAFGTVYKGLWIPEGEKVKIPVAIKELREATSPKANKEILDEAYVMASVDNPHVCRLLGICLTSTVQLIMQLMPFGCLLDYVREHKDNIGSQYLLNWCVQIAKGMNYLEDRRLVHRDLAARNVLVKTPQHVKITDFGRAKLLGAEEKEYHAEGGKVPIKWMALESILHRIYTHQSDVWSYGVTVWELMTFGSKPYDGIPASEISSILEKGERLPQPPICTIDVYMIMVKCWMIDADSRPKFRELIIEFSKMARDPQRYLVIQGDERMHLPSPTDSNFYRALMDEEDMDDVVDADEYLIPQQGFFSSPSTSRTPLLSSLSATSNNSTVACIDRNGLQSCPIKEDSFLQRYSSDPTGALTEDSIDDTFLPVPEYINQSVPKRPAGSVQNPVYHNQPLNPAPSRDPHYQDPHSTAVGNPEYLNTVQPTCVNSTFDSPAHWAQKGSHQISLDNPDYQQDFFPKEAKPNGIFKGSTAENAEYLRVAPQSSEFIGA
Summary of the method: (§1)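 Cells grown in 6-well plates with 10% FBS to 90% confluence, then serum-starved 24 h. Exposed to a dose range of compound, or to 25 μM reference drug, for 2 h, then stimulated with 50 ng/mL EGF for 10 min at 37 °C. Lysed in RIPA with protease/phosphatase inhibitors. 20 µg protein run on 10% SDS-PAGE, transferred to PVDF, blocked with 5% milk, immunoblotted and detected by ECL.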

[3] = tested on: Epidermal growth factor receptor (Homo sapiens), P00533 [L858R,T790M]; test: Inhibition of EGFR L858R/T790M double mutant in human NCI-H1975 cells assessed as reduction in EGF-induced Akt phosphorylation at Ser473 residue at 25 uM preincubated for 2 hrs followed by EGF stimulation for 10 mins by Western blot analysis; type: cell-based; summary of the method: as §1
[4] = tested on: Epidermal growth factor receptor (Homo sapiens), P00533 [L858R,T790M]; test: Inhibition of EGFR L858R/T790M double mutant in human NCI-H1975 cells assessed as reduction in EGF-induced ERK1/2 phosphorylation at T202/Y204 residues at 25 uM preincubated for 2 hrs followed by EGF stimulation for 10 mins by Western blot analysis; type: cell-based; summary of the method: as §1
[5] = target: T1, Epidermal growth factor receptor (Homo sapiens, UniProt P00533); details: A549, at 25 µM
T1 sequence (P00533 whole entry): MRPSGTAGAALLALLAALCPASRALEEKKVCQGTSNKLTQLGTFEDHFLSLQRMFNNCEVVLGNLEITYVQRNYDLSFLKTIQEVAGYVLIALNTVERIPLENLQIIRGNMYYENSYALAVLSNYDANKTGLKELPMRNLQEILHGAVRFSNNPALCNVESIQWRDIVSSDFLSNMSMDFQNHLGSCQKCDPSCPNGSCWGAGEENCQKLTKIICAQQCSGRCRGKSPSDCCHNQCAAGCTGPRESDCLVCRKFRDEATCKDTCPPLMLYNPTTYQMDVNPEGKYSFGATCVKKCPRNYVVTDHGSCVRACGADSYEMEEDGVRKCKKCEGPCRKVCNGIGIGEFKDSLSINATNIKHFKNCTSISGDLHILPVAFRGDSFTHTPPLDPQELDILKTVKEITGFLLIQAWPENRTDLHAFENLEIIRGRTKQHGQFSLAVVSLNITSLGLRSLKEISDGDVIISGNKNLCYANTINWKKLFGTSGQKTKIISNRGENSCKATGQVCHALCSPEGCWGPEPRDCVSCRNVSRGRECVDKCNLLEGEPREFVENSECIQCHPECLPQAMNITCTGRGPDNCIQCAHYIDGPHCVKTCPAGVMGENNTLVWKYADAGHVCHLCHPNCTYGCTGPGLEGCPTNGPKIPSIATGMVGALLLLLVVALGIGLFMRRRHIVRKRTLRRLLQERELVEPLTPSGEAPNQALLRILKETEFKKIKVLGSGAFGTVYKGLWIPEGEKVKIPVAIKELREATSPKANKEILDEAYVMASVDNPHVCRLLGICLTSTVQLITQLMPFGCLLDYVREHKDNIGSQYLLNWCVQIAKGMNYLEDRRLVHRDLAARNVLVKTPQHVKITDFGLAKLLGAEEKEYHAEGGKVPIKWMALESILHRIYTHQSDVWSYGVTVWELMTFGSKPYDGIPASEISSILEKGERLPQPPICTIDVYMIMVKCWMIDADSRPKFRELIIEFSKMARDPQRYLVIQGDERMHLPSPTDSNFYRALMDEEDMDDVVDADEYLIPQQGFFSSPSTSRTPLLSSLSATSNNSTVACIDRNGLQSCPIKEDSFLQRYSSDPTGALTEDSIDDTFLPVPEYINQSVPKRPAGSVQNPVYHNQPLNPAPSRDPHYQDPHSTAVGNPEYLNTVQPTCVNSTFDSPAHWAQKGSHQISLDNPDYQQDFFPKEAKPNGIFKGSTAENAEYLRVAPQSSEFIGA

A549 [6] = test: Effect on total ERK1/2 protein expression in human A549 cells at 1 to 25 uM preincubated for 2 hrs followed by EGF stimulation for 10 mins by Western blot analysis; type: ADME, cell-based; details: a549, 10 min; summary of the method: as §1
[7] = target: T1, Epidermal growth factor receptor; details: A549, at 25 µM; remark: listed apart in the source
[8] = target: T1, Epidermal growth factor receptor; test: Inhibition of EGF-induced EGFR phosphorylation at Y992-residue in human A549 cells at 5 uM preincubated for 2 hrs followed by EGF stimulation for 10 mins by Western blot analysis; type: cell-based; summary of the method: as §1
[9] = tested on: Epidermal growth factor receptor (Homo sapiens), P00533 [L858R,T790M]; test: Inhibition of EGF-induced EGFR L858R/T790M double mutant phosphorylation at Tyr-residue in human NCI-H1975 cells preincubated for 2 hrs followed by EGF stimulation for 10 mins by Western blot analysis; type: cell-based; summary of the method: as §1
A549 [10] = test: Effect on total EGFR protein expression in human A549 cells at 1 to 25 uM preincubated for 2 hrs followed by EGF stimulation for 10 mins by Western blot analysis; type: ADME, cell-based; details: a549, 10 min; summary of the method: as §1
[11] = target: T1, Epidermal growth factor receptor; test: Inhibition of EGFR in human A549 cells assessed as reduction in EGF-induced STAT3 phosphorylation at 1 to 25 uM preincubated for 2 hrs followed by EGF stimulation for 10 mins by Western blot analysis; type: cell-based; summary of the method: as §1
[12] = tested on: Epidermal growth factor receptor (Homo sapiens), P00533 [L858R,T790M]; test: Inhibition of EGF-induced EGFR L858R/T790M double mutant phosphorylation at Y1068-residue in human NCI-H1975 cells preincubated for 2 hrs followed by EGF stimulation for 10 mins by Western blot analysis; type: cell-based; summary of the method: as §1
[13] = target: T1, Epidermal growth factor receptor; details: A549, at 25 µM; remark: listed apart in the source
[14] = target: T1, Epidermal growth factor receptor; test: Inhibition of EGF-induced EGFR phosphorylation at Y1086-residue in human A549 cells at 5 uM preincubated for 2 hrs followed by EGF stimulation for 10 mins by Western blot analysis; type: cell-based; summary of the method: as §1
[15] = target: T1, Epidermal growth factor receptor; test: Inhibition of EGF-induced EGFR phosphorylation at Tyr-residue in human A549 cells at 5 uM preincubated for 2 hrs followed by EGF stimulation for 10 mins by Western blot analysis; type: cell-based; summary of the method: as §1
[16] = target: T1, Epidermal growth factor receptor; test: Inhibition of EGFR in human A549 cells assessed as reduction in EGF-induced ERK1/2 phosphorylation at T202/Y204 residues at 5 uM preincubated for 2 hrs followed by EGF stimulation for 10 mins by Western blot analysis; type: cell-based; summary of the method: as §1
[17] = target: T1, Epidermal growth factor receptor; type: cell-based, HEK293
[18] = target: T1, Epidermal growth factor receptor; test: Inhibition of EGFR in human A549 cells assessed as reduction in EGF-induced Akt phosphorylation at S473 residue at 5 uM preincubated for 2 hrs followed by EGF stimulation for 10 mins by Western blot analysis; type: cell-based; summary of the method: as §1
[19] = target: T1, Epidermal growth factor receptor; details: A549, at 25 µM; remark: listed apart in the source
[20] = target: T1, Epidermal growth factor receptor; details: A549, at 25 µM; remark: listed apart in the source
A549 [21] = test: Effect on total AKT protein expression in human A549 cells at 1 to 25 uM preincubated for 2 hrs followed by EGF stimulation for 10 mins by Western blot analysis; type: ADME, cell-based; details: a549, 10 min; summary of the method: as §1
[22] = tested on: Epidermal growth factor receptor (Homo sapiens), P00533 [L858R,T790M]; details: NCI-H1975, at 25 µM

Structure (SMILES): C/C=C/c1ccc(Nc2ncnc3ccc(OCCN4CCOCC4)cc23)cc1
pIC50 (SW480): 4.20
pIC50 (NCI-H1975): < 4.00
pIC50 (A-431): 4.24
pIC50 (A549 [1]): 4.07

Structure (SMILES): C/C=C/c1ccc(Nc2ncnc3cc(OC)c(OCCCN4CCOCC4)cc23)cc1
pIC50 (SW480): 4.83
pIC50 (NCI-H1975): 4.41
pIC50 (A-431): 4.86
pIC50 (A549 [1]): 4.99

Structure (SMILES): C/C=C/c1ccc(Nc2ncnc3ccc(OCCCN4CCOCC4)cc23)cc1
pIC50 (SW480): 4.98
pIC50 (NCI-H1975): 4.62
pIC50 (A-431): 4.92
pIC50 (A549 [1]): 4.76

Structure (SMILES): C/C=C/c1ccc(Nc2ncnc3cc(OC)c(OCCN4CCOCC4)cc23)cc1
pIC50 (SW480): 4.55
pIC50 (NCI-H1975): < 4.00
pIC50 (A-431): 4.33
pIC50 (A549 [1]): 4.58

Structure (SMILES): C/C=C/c1ccc(Nc2ncnc3cc(OCCCN4CCOCC4)c(OCCCN4CCOCC4)cc23)cc1
inhibition [2]: Dose-dependent effect
inhibition [3]: Active
inhibition [4]: Active
inhibition [5]: Active
Activity (A549 [6]): Non-Toxic
inhibition [7]: Active
inhibition [8]: Active
inhibition [9]: Dose-dependent effect
Activity (A549 [10]): Non-Toxic
inhibition [11]: inactive
inhibition [12]: Dose-dependent effect
inhibition [13]: Active
inhibition [14]: Active
inhibition [15]: Active
inhibition [16]: Active
pIC50 [17]: 7.68
inhibition [18]: Active
inhibition [19]: Active
inhibition [20]: Active
Activity (A549 [21]): Non-Toxic
inhibition [22]: Active

Structure (SMILES): C/C=C/c1ccc(Nc2ncnc3cc4c(cc23)OCCO4)cc1
pIC50 (SW480): 4.47
pIC50 (NCI-H1975): < 4.00
pIC50 (A-431): < 4.00
pIC50 (A549 [1]): 4.42

Further lines, results first:

pIC50 (SW480): 4.93
pIC50 (NCI-H1975): 4.97
pIC50 (A-431): 5.20
pIC50 (A549 [1]): 4.99
Structure (SMILES): C/C=C/c1ccc(Nc2ncnc3cc(OCCCN4CCOCC4)c(OC)cc23)cc1

pIC50 (SW480): 4.36
pIC50 (NCI-H1975): 4.56
pIC50 (A-431): 4.62
pIC50 (A549 [1]): 4.61
Structure (SMILES): C/C=C/c1ccc(Nc2ncnc3cc(OCCOC)c(OCCOC)cc23)cc1

pIC50 (SW480): 4.43
pIC50 (NCI-H1975): 4.36
pIC50 (A-431): 4.55
pIC50 (A549 [1]): 4.44
Structure (SMILES): C/C=C/c1ccc(Nc2ncnc3cc(OCc4ccccc4)c(OCc4ccccc4)cc23)cc1

pIC50 (SW480): 4.25
pIC50 (NCI-H1975): < 4.00
pIC50 (A-431): 4.43
pIC50 (A549 [1]): 4.07
Structure (SMILES): C/C=C/c1ccc(Nc2ncnc3ccc(-c4ccc(CNCCS(C)(=O)=O)o4)cc23)cc1

pIC50 (SW480): 4.56
pIC50 (NCI-H1975): < 4.00
pIC50 (A-431): 4.65
pIC50 (A549 [1]): 4.43
Structure (SMILES): C/C=C/c1ccc(Nc2ncnc3cc(OCCN4CCOCC4)c(OC)cc23)cc1

pIC50 (NCI-H1975): 5.04
Structure (SMILES): CS(=O)(=O)CCNCc1ccc(-c2ccc3ncnc(Nc4ccc(OCc5cccc(F)c5)c(Cl)c4)c3c2)o1 [LAPATINIB]
